In ChEMBL document CHEMBL1149661, “Synthesis, biological evaluation, and molecular modeling of 3,5-substituted-N1-phenyl-N4,N4-di-n-butylsulfanilamides as antikinetoplastid antimicrotubule agents” (Bioorg Med Chem, 2007):

How the values were obtained:
Tubulin = Tubulin (Sus scrofa, UniProt P02554+P02550); test: Inhibition of porcine tubulin assembly; format: protein assay
Outline: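 Purified porcine brain tubulin at a final 2 mg/mL (raised from 1.5 mg/mL to make control assembly more reproducible). Polymerization read as the absorbance change at 351 nm after 20 min at 30 °C relative to controls. IC50 is the mean ± SD of at least three independent experiments.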

[1] = Toxicity against monkey Vero cells; format: cell-based; details: Chlorocebus sabaeus (monkey)
Leishmania donovani = test: Growth inhibition against Leishmania donovani; format: functional, organism-based
[2] = Inhibition of Leishmania tarentolae tubulin assembly
Outline: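 Purified Leishmania tarentolae tubulin, 1.5 mg/mL, polymerized with or without compound. Assembly read as the absorbance change at 351 nm after 20 min at 30 °C, compared with untreated controls. Assembly kinetics were also followed over time. IC50 is the mean ± SD of at least three independent experiments.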

[3] = test system: Trypanosoma brucei brucei; test: Growth inhibition against Trypanosoma brucei brucei; format: functional, organism-based
Tubulin (Sus scrofa) = Tubulin (Sus scrofa) (UniProt P02554+P02550); test: Inhibition of porcine tubulin assembly at 100 uM; format: protein assay
Sequence of Tubulin (Sus scrofa) (P02550 whole entry, looked up): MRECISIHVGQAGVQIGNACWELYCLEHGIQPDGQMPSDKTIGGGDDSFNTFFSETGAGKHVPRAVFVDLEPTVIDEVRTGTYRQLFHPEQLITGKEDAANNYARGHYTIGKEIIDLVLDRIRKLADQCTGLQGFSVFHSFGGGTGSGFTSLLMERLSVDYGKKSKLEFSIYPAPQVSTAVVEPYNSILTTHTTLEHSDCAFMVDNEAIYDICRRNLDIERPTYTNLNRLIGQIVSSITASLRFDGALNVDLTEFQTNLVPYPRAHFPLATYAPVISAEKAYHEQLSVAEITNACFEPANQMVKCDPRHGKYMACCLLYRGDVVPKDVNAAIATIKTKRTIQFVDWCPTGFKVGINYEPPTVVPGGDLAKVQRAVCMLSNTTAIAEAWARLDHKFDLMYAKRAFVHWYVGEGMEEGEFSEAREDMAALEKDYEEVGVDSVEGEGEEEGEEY
Sequence of Tubulin (Sus scrofa) (P02554 whole entry, looked up): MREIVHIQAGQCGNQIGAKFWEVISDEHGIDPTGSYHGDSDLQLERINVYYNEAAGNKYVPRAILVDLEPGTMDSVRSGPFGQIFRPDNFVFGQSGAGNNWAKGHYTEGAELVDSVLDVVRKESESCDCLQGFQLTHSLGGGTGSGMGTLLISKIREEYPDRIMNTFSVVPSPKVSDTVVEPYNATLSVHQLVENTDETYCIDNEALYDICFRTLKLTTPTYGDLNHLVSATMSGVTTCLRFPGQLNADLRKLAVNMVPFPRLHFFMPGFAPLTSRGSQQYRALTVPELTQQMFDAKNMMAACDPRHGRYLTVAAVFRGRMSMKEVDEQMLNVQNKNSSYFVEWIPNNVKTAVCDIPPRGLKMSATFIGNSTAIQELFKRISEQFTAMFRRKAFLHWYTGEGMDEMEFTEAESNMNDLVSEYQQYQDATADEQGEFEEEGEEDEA
Outline: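 Porcine brain tubulin at a final 2 mg/mL, assembled with compound at a single 100 μM. Inhibition taken from the absorbance change at 351 nm after 20 min at 30 °C, relative to controls without compound.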

IC50 (Tubulin) [µM] | IC50 [2] [µM] | IC50 [3] [µM] | inhibition (Tubulin (Sus scrofa)) [%] | SMILES | IC50 [1] [µM] | IC50 (Leishmania donovani) [µM]
> 50 | 6.6 | 0.26 | – | CCCCN(CCCC)c1c(C#N)cc(S(=O)(=O)Nc2ccccc2)cc1C#N | 16 | 4.4
> 50 | > 100 | 4 | 50 | CCCCN(CCCC)c1c(N)cc(S(=O)(=O)Nc2ccccc2)cc1N | 27 | 12
> 40 | 7.4 | 0.18 | – | CCCCN(CCCC)c1c([N+](=O)[O-])cc(S(=O)(=O)Nc2ccccc2)cc1[N+](=O)[O-] | 9.7 | 2.3
> 50 | 9.1 | 1.6 | – | CCCCN(CCCC)c1c(Cl)cc(S(=O)(=O)Nc2ccccc2)cc1Cl | 19 | 11

Further lines, the compound ahead of its results:

SMILES | IC50 (Tubulin) [µM] | IC50 [2] [µM] | IC50 [3] [µM] | inhibition (Tubulin (Sus scrofa)) [%] | IC50 [1] [µM] | IC50 (Leishmania donovani) [µM]
CCCCN(CCCC)c1c(C(C)=O)cc(S(=O)(=O)Nc2ccccc2)cc1C(C)=O | > 100 | > 100 | 1.6 | – | 26 | 30
CCCCN(CCCC)c1c(C(=O)OC)cc(S(=O)(=O)Nc2ccccc2)cc1C(=O)OC | – | > 100 | > 50 | – | – | > 50
COc1cc([C@@H]2c3cc4c(cc3[C@H](O)[C@H]3COC(=O)[C@H]23)OCO4)cc(OC)c1OC [PODOFILOX] | – | – | – | – | 0.016 | –
CCCCN(CCCC)c1c(C(=O)O)cc(S(=O)(=O)Nc2ccccc2)cc1C(=O)O | – | > 100 | > 50 | – | – | > 50
N=C(N)c1ccc(OCCCCCOc2ccc(C(=N)N)cc2)cc1 [PENTAMIDINE] | – | – | – | – | – | 2.3
CCCCN(CCCC)c1c(C(N)=O)cc(S(=O)(=O)Nc2ccccc2)cc1C(N)=O | – | > 100 | > 50 | – | – | > 50
Cc1ccc(C(=O)Nc2ccc(S(=O)(=O)O)c3cc(S(=O)(=O)O)cc(S(=O)(=O)O)c23)cc1NC(=O)c1cccc(NC(=O)Nc2cccc(C(=O)Nc3cc(C(=O)Nc4ccc(S(=O)(=O)O)c5cc(S(=O)(=O)O)cc(S(=O)(=O)O)c45)ccc3C)c2)c1 [SURAMIN] | – | – | 0.077 | – | – | –
